The text below walks through data of ChEMBL document CHEMBL3751721, “Development of acridine derivatives as selective Mycobacterium tuberculosis DNA gyrase inhibitors” (Bioorg Med Chem, 2016).

In brackets after ≈: the same amount, converted by molar mass. Activity calls are given as the source filed them. No cut-off for these calls is given here.

The subject of data set [1] is Mycobacterium tuberculosis. The experiment in a line: Inhibition of Mycobacterium tuberculosis DNA topoisomerase 1 assessed as DNA relaxation at 50 uM.
The target in data set [2] is DNA gyrase subunit A/DNA gyrase subunit B (Mycobacterium tuberculosis (strain ATCC 25618 / H37Rv), UniProt P9WG45+P9WG47). Put plainly: Inhibition of Mycobacterium tuberculosis DNA gyrase assessed as inhibition of DNA supercoiling after 30 mins by electrophoresis.
Sequence of DNA gyrase subunit A/DNA gyrase subunit B (P9WG45 whole entry): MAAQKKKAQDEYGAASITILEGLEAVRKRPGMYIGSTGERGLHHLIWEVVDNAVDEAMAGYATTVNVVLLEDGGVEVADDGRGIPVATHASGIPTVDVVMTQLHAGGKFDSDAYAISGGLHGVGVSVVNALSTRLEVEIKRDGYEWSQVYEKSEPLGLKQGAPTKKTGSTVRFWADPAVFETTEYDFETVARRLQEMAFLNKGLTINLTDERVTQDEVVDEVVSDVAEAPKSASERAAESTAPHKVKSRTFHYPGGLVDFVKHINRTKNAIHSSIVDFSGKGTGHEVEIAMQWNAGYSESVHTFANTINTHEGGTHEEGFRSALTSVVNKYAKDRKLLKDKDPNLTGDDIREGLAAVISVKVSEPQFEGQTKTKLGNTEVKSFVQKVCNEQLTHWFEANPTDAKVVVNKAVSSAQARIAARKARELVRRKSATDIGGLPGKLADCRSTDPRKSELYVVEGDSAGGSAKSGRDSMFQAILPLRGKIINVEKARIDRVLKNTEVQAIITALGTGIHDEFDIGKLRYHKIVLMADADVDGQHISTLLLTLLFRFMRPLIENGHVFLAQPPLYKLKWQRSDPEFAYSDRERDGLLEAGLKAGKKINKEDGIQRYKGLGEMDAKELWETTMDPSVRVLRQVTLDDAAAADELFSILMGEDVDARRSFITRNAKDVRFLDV
Sequence of DNA gyrase subunit A/DNA gyrase subunit B (P9WG47 whole entry): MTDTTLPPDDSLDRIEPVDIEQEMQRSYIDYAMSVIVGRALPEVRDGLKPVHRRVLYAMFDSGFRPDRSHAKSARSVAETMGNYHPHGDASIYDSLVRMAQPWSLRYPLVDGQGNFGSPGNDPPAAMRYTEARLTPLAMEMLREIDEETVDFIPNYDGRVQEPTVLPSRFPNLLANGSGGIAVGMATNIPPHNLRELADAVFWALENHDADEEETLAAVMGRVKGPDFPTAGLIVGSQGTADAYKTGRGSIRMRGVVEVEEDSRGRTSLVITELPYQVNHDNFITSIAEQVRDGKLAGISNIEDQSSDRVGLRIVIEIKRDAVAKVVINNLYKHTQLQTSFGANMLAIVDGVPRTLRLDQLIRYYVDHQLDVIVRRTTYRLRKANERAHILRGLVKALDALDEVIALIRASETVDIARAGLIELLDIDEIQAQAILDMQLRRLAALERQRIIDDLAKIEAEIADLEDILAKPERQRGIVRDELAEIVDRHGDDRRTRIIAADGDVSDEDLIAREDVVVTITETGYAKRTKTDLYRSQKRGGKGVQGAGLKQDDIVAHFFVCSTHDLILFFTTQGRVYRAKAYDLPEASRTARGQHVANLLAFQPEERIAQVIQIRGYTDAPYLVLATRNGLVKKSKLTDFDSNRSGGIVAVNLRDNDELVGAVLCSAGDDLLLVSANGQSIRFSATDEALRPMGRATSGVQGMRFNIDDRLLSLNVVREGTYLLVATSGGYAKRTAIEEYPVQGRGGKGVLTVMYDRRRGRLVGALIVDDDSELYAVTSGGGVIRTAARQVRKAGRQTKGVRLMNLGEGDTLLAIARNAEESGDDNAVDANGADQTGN
The nature of data set [3]: Toxicity in zebrafish embryo assessed as atrio-ventricular ratio at 30 uM. Further details: species or system Danio rerio. Conditions: in vivo. The method in brief:
(§1)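 Zebrafish embryos from 2 female:3 male breeding, raised in E3 medium at 28 °C. Compound given at 1 to 30 µM in 0.1% DMSO vehicle, 20 µM terfenadine as reference, 4 h incubation. Embryos treated with tricaine, then 30 beats timed per atrium and ventricle. Rate = 1800/time(s) beats/min; AV ratio derived from these counts.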

Data set [4] concerns the target DNA gyrase (Staphylococcus aureus) (UniProt P0A0K8+P20831). Put plainly: Inhibition of Staphylococcus aureus DNA gyrase assessed as inhibition of DNA supercoiling. The data set is classed as protein-complex assay.
The target in data set [5] is DNA gyrase subunit B (Mycobacterium smegmatis) (UniProt P0C559). The experiment in a line: Inhibition of Mycobacterium smegmatis GyrB by ATPase assay. Conditions: Mycolicibacterium smegmatis.
Sequence of DNA gyrase subunit B (Mycobacterium smegmatis) (P0C559 2-675 limits assumed): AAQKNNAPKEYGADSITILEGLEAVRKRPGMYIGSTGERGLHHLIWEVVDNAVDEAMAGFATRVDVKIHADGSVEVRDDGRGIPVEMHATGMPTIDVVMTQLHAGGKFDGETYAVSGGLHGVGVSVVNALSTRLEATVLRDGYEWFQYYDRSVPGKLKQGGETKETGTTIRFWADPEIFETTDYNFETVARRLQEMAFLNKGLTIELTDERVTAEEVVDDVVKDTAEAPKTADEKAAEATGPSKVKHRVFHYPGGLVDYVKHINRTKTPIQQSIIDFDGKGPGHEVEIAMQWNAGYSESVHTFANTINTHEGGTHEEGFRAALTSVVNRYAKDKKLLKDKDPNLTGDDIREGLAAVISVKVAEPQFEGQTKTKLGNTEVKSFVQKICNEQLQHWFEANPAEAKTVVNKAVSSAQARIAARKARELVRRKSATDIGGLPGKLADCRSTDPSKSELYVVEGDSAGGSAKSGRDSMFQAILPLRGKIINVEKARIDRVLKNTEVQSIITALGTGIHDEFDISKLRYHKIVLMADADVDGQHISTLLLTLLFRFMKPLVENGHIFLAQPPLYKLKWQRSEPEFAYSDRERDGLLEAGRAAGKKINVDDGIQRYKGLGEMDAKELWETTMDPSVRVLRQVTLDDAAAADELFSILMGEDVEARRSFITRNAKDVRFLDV
The nature of data set [6]: Toxicity in zebrafish embryo assessed as heart rate at 30 uM. Further details: species or system Danio rerio. Conditions: in vivo. In short, it runs like this:
as §1

Data set [7] deals with Mycobacterium tuberculosis. The experiment in a line: Antimicrobial activity against Mycobacterium tuberculosis H37Rv ATCC 27294 after 28 days by alamar blue assay. Conditions: H37Rv ATCC 27294, 672 h. It counts as functional. For orientation: Resazurin is reduced to fluorescent resorufin, in cell work by metabolically active cells.
Data set [8] deals with Escherichia coli. The experiment in a line: Inhibition of Escherichia coli DNA gyrase assessed as inhibition of DNA supercoiling.
A short description of data set [9]: Inhibition of zebrafish ERG at 1 to 30 uM. Further details: species or system Danio rerio. In short, it runs like this:
as §1

The target of data set [10] is DNA gyrase (Pseudomonas aeruginosa) (UniProt P48372+Q9I7C2). The experiment in a line: Inhibition of Pseudomonas aeruginosa DNA gyrase assessed as inhibition of DNA supercoiling. It counts as protein-complex assay.
The nature of data set [11]: Cytotoxicity against mouse RAW264.7 cells assessed as inhibition of cell growth at 50 uM after 72 hrs by MTT assay. It counts as cell-based. In short, it runs like this:
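RAW 264.7 mouse macrophages exposed to compound at 50 µM for 72 h. Viability read by MTT conversion to formazan, reported as percent inhibition.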
For orientation: Tetrazolium dyes change colour on reduction, which living cells bring about.

A word on the inhibition: it is the change of the read-out against control, counted positive when it falls. One may read the IC50 as the midpoint of a concentration-inhibition curve. As usually defined, the MIC is the lowest concentration found to suppress growth. A high value points to weaker potency.

Sequence of DNA gyrase (Staphylococcus aureus) (P0A0K8 2-644 limits assumed): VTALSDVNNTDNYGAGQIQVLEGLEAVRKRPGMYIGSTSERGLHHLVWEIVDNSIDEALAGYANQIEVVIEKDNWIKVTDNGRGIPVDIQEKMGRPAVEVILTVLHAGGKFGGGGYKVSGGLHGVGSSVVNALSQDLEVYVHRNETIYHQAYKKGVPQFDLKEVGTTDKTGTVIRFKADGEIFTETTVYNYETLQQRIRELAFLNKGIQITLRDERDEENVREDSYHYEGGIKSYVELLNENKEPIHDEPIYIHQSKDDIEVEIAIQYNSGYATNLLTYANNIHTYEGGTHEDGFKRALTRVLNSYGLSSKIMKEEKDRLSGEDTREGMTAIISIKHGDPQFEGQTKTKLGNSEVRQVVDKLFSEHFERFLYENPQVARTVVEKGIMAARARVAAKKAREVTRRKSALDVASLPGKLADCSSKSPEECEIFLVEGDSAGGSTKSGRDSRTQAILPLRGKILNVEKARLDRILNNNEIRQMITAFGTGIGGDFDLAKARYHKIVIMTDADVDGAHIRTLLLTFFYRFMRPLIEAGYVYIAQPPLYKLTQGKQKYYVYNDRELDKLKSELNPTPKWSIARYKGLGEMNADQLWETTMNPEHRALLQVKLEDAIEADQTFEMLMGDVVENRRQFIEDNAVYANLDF
Sequence of DNA gyrase (Staphylococcus aureus) (P20831 whole entry partner): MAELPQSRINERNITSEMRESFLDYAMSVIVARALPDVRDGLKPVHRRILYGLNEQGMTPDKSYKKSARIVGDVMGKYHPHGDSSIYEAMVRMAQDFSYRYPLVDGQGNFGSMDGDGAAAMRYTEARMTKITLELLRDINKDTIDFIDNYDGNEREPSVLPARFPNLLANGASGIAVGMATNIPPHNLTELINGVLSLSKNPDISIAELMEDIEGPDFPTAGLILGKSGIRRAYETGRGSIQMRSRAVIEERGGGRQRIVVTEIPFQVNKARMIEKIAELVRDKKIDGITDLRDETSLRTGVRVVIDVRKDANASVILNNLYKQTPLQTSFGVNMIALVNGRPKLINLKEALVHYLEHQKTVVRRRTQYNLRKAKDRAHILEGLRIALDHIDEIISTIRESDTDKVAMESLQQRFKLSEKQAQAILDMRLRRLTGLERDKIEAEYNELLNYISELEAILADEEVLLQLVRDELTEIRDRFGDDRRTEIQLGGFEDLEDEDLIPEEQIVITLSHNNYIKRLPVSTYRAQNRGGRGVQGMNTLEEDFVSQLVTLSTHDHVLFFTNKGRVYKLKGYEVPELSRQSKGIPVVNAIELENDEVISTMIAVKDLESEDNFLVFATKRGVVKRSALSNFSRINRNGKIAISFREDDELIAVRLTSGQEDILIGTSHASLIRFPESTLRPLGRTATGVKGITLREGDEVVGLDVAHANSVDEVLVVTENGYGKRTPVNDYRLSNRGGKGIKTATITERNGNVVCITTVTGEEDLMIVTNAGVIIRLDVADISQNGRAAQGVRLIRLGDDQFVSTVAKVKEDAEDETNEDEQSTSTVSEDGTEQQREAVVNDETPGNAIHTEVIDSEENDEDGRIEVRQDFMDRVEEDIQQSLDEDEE

`Cc1ccc2nc3ccccc3c(Nc3ccc(NS(=O)(=O)c4ccc(Cl)cc4)cc3)c2c1`: the inhibition entry in [1], in data set [4], in data set [5], in data set [8] and in data set [10] was “inactive” throughout. In addition, the IC50 in [2] is 5.21 µM. For the same compound, the Activity entry in [3] and in [6] was “Non-toxic” each time. For the same compound, the lowest concentration to inhibit growth in data set [7] (MIC) was 6.59 µM (≈ 3.12 µg/mL). The “inhibition (INH)” value in data set [9] was “Not Active”. For the same compound, the inhibition at 72 h, 50 µM in [11] stood at 11.8%.
